In experiment [1] the target is T1, Proto-oncogene tyrosine-protein kinase Src (Homo sapiens, UniProt P12931). In words: Inhibition cSRC.
Experiment [2] concerns the target T1, Proto-oncogene tyrosine-protein kinase Src. In words: Inhibition cSRC at 10 uM. Put shortly: (§1)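 Purified kinases assayed by ELISA on wells coated with 20 µg/mL poly(Glu,Tyr)4:1. Detected with PY99 anti-phosphotyrosine, HRP anti-mouse IgG and o-phenylenediamine; A492.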
The target in experiment [3] is T2, Tyrosine-protein kinase ABL1 (Homo sapiens, UniProt P00519). In words: Inhibition cABl. A digest of the protocol:
as §1

Experiment [4] addresses Fibroblast growth factor receptor 2 (Homo sapiens) (UniProt P21802). The conditions noted are these: 10 uM.
The target of experiment [5] is Vascular endothelial growth factor receptor 2 (Homo sapiens) (UniProt P35968). In words: Inhibition KDR at 10 uM. A digest of the protocol: as §1
Experiment [6] has as its target T1, Proto-oncogene tyrosine-protein kinase Src. In words: Inhibition of human SRC-mediated migration of human MDA-MB-231 cells by wound-healing assay.
A further experiment deals with MDA-MB-231. In words: Antiproliferative activity against human MDA-MB-231 cells assessed as viability after 24 hrs by MTT assay. Format: functional. A digest of the protocol:
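MDA-MB-231 cells (ATCC; L15 medium, 10% FBS, 37 °C, 5% CO2) exposed to test concentrations for 24 h; viability scored by MTT.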

For experiment [7], the target named is T1, Proto-oncogene tyrosine-protein kinase Src. In words: Inhibition of SRC phosphorylation in human MDA-MB-231 cells. The format is cell-based. Put shortly:
(§2)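 MDA-MB-231 cells, 4.5×10^5 per well, plated overnight. Then exposed for 24 h to 1, 3 or 10 µM compound or DMSO alone. Western blot probed p-Src (Tyr416), total Src, p-FAK (Tyr861), FAK and GAPDH. Three independent blots.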

Experiment [8] addresses T3, Ephrin type-B receptor 2 (Homo sapiens) (UniProt P29323).
T3 sequence (whole entry): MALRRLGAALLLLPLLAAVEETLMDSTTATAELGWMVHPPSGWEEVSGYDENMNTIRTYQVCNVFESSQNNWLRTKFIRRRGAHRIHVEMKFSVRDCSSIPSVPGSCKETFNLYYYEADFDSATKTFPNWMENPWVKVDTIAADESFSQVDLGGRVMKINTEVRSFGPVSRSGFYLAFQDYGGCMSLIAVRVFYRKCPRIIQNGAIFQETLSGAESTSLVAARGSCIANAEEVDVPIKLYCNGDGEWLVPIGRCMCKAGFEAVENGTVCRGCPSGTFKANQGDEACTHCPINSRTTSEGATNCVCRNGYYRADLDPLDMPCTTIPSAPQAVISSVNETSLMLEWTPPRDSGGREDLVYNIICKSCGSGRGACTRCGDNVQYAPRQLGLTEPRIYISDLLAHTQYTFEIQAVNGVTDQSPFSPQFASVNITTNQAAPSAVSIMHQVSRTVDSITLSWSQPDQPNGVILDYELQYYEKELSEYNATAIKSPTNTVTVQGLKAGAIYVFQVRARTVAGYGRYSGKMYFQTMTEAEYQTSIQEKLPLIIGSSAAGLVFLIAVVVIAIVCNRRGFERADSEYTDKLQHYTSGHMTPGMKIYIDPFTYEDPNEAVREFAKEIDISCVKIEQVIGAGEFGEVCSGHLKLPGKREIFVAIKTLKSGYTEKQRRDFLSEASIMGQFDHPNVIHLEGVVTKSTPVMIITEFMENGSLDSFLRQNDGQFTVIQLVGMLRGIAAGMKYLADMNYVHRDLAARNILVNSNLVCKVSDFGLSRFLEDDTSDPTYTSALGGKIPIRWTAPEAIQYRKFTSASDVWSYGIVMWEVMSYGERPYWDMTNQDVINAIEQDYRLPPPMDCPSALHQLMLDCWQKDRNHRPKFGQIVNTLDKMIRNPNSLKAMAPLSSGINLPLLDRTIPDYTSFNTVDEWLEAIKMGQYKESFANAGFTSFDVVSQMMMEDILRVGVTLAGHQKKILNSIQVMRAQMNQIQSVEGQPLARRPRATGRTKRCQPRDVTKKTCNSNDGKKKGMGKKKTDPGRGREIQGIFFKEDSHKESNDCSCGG
In words: Inhibition EphB2 at 10 uM. Put shortly: as §1

For experiment [9], the target named is Vascular endothelial growth factor receptor 1 (Homo sapiens) (UniProt P17948). In words: Inhibition VEGFR1 at 10 uM. A digest of the protocol: as §1
Experiment [10] has as its target Ephrin type-A receptor 2 (Homo sapiens) (UniProt P29317). In words: Inhibition EphA2 at 10 uM. Put shortly:
as §1

Experiment [11] deals with Platelet-derived growth factor receptor beta (Homo sapiens) (UniProt P09619). In words: Inhibition PDGFRbeta at 10 uM. A digest of the protocol:
as §1

Experiment [12] concerns the target Focal adhesion kinase 1 (Homo sapiens) (UniProt Q05397). In words: Inhibition of FAK phosphorylation in human MDA-MB-231 cells by Western blotting. Format: cell-based. A digest of the protocol: as §2
On the technique in general: Immunoblotting shows a protein as a band on a membrane.

Experiment [13] deals with Hepatocyte growth factor receptor (Homo sapiens) (UniProt P08581). The note with it: 10 uM.
Experiment [14] concerns the target T2, Tyrosine-protein kinase ABL1. In words: Inhibition cABl at 10 uM. A digest of the protocol: as §1
Experiment [15] has as its target T1, Proto-oncogene tyrosine-protein kinase Src. In words: Inhibition of human SRC-mediated invasion of human MDA-MB-231 cells. Format: cell-based. A digest of the protocol:
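Matrigel-coated (1 mg/mL) Transwell filters, 8 lm pores, with 10% FBS in the lower chamber. MDA-MB-231 cells and compound or DMSO were added together to the upper chamber and invaded 18 h at 37 °C. Non-invaded cells were removed. Invaded cells were stained with crystal violet, extracted with 10% acetic acid and read at 595 nm. Mean of three experiments, SD.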

For experiment [16], the target named is Receptor tyrosine-protein kinase erbB-2 (Homo sapiens) (UniProt P04626). In words: Inhibition ErbB2 at 10 uM. Put shortly: as §1
For experiment [17], the target named is Fibroblast growth factor receptor 1 (Homo sapiens) (UniProt P11362). In words: Inhibition FGFR1 at 10 uM. A digest of the protocol:
as §1

Experiment [18] has as its target T4, Mast/stem cell growth factor receptor Kit (Homo sapiens, UniProt P10721). In words: Inhibition kit. Put shortly: as §1
Experiment [19] has as its target T4, Mast/stem cell growth factor receptor Kit. In words: Inhibition kit at 10 uM. A digest of the protocol:
as §1

SMILES strings stand for the structures.

IC50, inhibition and Activity data for 45 compounds are collected here from ChEMBL document CHEMBL1177660, “Discovery of novel purine derivatives with potent and selective inhibitory activity against c-Src tyrosine kinase” (Bioorg Med Chem, 2010).

T1 sequence (P12931 2-536 limits assumed): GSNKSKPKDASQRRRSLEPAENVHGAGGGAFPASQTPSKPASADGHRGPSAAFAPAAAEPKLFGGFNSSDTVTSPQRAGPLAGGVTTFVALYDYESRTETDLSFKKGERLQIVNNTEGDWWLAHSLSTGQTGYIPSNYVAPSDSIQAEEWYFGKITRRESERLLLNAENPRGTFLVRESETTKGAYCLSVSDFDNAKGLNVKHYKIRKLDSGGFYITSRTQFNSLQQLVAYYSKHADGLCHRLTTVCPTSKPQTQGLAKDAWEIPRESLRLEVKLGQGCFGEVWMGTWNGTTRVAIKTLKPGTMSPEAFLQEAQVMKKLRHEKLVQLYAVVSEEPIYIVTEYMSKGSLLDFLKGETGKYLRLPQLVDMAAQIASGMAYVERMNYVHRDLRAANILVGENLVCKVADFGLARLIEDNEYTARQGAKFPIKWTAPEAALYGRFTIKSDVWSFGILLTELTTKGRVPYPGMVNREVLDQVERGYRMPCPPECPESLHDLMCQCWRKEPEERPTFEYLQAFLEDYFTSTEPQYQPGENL
T2 sequence (P00519 whole entry): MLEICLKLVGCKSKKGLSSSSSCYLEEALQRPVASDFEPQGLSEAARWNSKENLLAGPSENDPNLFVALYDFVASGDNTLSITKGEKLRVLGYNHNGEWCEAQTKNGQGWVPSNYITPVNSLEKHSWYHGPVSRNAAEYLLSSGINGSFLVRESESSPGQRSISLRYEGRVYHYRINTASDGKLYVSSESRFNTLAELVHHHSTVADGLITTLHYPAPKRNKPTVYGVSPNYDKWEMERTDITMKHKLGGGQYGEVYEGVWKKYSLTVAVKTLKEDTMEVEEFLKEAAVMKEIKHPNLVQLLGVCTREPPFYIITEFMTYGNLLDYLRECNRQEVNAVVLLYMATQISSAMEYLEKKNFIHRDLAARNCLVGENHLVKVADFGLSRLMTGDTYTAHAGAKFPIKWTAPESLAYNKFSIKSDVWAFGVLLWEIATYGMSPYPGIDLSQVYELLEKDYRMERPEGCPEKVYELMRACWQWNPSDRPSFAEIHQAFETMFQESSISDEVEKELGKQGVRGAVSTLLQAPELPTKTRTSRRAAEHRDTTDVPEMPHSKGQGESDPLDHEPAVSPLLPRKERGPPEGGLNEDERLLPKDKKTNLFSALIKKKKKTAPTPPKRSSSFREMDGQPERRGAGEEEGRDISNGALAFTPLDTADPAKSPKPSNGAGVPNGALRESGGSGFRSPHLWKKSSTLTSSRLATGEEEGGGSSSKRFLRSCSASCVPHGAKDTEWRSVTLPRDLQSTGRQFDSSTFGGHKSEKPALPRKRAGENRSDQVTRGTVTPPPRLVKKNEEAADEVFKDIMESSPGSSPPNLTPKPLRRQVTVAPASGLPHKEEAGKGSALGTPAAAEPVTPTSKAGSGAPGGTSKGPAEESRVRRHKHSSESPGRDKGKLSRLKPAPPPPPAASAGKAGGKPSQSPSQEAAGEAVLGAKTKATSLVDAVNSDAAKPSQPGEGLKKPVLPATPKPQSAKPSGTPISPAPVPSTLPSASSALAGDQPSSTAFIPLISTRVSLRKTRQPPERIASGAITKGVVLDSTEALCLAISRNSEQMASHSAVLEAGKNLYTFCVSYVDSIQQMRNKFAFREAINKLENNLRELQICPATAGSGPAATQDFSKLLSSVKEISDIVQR
T4 sequence (P10721 whole entry): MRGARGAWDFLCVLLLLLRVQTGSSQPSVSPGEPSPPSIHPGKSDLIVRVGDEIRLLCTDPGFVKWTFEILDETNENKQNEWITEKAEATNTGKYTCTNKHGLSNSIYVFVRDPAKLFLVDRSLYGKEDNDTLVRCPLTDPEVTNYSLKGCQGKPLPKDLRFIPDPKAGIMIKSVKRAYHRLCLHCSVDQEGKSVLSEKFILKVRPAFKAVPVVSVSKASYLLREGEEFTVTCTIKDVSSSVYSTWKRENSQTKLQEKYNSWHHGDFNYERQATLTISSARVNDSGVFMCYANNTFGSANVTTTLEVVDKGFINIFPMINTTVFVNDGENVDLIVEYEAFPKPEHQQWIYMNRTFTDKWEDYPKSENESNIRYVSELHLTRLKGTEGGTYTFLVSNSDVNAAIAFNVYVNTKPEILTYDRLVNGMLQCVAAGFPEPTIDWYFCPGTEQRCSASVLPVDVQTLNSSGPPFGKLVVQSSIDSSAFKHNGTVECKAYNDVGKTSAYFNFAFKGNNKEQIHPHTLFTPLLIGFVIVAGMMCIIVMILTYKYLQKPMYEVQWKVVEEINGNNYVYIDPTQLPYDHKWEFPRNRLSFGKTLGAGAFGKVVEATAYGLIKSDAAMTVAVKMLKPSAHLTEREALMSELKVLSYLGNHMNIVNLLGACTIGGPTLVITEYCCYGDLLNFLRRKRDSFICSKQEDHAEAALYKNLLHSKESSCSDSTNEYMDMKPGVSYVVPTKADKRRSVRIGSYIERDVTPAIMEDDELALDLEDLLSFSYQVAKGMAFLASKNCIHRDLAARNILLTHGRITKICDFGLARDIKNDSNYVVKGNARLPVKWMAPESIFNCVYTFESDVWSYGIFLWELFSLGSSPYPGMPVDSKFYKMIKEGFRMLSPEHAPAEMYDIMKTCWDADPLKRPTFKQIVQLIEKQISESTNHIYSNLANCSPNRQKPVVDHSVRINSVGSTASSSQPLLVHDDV
Sequence of Ephrin type-A receptor 2 (Homo sapiens) (P29317 whole entry): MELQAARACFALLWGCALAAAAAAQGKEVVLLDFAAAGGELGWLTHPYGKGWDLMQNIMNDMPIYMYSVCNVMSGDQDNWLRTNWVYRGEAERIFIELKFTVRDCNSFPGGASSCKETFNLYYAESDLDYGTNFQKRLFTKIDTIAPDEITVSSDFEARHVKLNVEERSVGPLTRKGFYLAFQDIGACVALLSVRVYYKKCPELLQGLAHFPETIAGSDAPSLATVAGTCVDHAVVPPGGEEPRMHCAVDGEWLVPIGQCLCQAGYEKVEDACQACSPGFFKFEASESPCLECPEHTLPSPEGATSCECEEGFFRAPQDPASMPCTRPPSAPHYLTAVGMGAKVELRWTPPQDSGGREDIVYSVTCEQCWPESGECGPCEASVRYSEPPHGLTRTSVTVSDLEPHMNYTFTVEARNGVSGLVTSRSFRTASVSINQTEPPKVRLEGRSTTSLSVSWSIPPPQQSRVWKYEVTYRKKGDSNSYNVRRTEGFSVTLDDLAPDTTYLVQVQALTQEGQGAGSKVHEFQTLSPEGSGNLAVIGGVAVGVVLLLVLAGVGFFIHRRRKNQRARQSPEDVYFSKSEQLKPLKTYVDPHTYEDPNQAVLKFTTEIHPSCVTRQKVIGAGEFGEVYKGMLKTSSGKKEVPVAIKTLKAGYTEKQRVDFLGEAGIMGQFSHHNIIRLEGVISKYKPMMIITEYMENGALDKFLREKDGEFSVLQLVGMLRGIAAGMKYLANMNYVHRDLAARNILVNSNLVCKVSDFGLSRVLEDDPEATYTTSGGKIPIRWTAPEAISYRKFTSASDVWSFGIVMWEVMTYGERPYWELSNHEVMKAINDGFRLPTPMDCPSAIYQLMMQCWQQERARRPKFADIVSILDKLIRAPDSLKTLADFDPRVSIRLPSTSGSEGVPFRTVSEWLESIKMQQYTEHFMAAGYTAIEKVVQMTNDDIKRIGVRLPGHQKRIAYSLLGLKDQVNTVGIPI
Sequence of Focal adhesion kinase 1 (Homo sapiens) (Q05397 2-1052 limits assumed): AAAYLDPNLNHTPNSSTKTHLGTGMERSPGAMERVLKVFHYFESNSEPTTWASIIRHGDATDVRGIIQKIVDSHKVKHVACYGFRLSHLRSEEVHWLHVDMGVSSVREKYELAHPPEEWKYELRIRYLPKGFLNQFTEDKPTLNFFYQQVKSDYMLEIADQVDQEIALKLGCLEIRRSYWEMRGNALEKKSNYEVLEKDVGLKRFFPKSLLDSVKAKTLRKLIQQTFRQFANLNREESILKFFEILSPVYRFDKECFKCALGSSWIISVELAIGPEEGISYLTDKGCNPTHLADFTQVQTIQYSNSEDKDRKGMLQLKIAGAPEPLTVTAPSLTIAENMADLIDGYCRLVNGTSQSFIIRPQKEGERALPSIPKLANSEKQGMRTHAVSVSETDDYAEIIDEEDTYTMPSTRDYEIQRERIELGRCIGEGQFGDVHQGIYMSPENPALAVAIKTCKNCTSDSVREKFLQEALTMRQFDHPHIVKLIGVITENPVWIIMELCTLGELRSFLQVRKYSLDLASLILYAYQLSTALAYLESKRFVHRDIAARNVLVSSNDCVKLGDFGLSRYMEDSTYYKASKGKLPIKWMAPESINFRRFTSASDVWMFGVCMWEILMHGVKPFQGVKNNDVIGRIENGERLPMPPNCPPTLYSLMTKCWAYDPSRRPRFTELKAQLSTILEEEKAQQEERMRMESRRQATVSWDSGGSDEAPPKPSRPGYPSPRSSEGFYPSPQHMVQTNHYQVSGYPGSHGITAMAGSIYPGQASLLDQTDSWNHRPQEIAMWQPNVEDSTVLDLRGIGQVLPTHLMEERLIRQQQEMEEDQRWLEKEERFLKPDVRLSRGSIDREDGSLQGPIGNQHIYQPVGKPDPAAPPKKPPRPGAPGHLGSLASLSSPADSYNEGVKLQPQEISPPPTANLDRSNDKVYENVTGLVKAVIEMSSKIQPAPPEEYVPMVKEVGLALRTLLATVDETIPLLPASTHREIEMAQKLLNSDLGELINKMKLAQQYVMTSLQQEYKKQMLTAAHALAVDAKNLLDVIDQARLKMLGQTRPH

Turning to `O=[N+]([O-])c1cccc(Nc2nc(N3CCOCC3)nc3[nH]cnc23)c1`, in experiment [1], half-maximal inhibition (IC50) was put at 130 nM.
On the same count and under the same terms, in the case of `O=[N+]([O-])c1cccc(Nc2nc(N3CCNCC3)nc3nc[nH]c23)c1` it was 950 nM; in that of `Brc1ccc(Nc2nc(N3CCNCC3)nc3[nH]cnc23)cc1`, 1760 nM.
Take `c1ccc(Cn2cnc3c(Nc4ccccc4)ncnc32)cc1`: the inhibition in [2] was determined as 13.9%. In [1], this compound showed an IC50 above 10000 nM.
For the compound `NC(=O)c1ccc(Nc2nc(N3CCNCC3)nc3nc[nH]c23)cc1`, the midpoint of inhibition in experiment [1], the IC50, lay at 2200 nM.
Take `Brc1ccc(Nc2nc(N3CCOCC3)nc3[nH]cnc23)cc1`: in [1], half-maximal inhibition (IC50) required 450 nM.
Still for that read-out and setting: to `COc1cccc(Nc2nc(N3CCOCC3)nc3[nH]cnc23)c1` belongs 930 nM.
Take `Brc1ccc(Nc2nc(N3CCOCC3)nc3c2ncn3Cc2ccccc2)cc1`: the inhibition in experiment [2] was 10.1%. The half-inhibitory concentration (IC50) in experiment [1] is above 10000 nM.
`COc1cccc(Nc2nc(N3CCN(CCO)CC3)nc3nc[nH]c23)c1` showed an IC50 in [1] of 1200 nM.
Same read-out and setting: to `NC(=O)c1ccc(Nc2nc(N3CCN(CCO)CC3)nc3[nH]cnc23)cc1` belongs 1220 nM; to `Clc1ccc(Nc2nc(N3CCOCC3)nc3nc[nH]c23)cc1`, 340 nM; to `NS(=O)(=O)c1cccc(Nc2nc(N3CCOCC3)nc3[nH]cnc23)c1`, 120 nM.
In the case of `COc1ccc(Nc2nc(N3CCNCC3)nc3c2ncn3Cc2ccccc2)cc1`, the inhibition in [2] was determined as 22.5%. The compound also showed a 50% inhibitory concentration (IC50) in experiment [1] above 10000 nM.
Turning to `COc1ccc(Nc2nc(N3CCNCC3)nc3nc[nH]c23)cc1`, the IC50 in experiment [1] worked out at 2430 nM.
The same measure, in the same setting: in the case of `Cc1cccc(Nc2nc(N3CCN(CCO)CC3)nc3nc[nH]c23)c1` it was 2550 nM.
Still for that read-out and setting: to `O=[N+]([O-])c1ccc(Nc2nc(N3CCOCC3)nc3nc[nH]c23)cc1` belongs 390 nM.
The same measure, in the same setting: in the case of `Clc1ccc(Nc2nc(N3CCNCC3)nc3[nH]cnc23)cc1` it was 1180 nM; in that of `Cc1cccc(Nc2nc(N3CCOCC3)nc3nc[nH]c23)c1`, 830 nM.
Compound `COc1ccc(Nc2nc(N3CCNCC3)nc3[nH]cnc23)cc1` had an inhibition in experiment [2] of 90.5%.
The compound `Brc1ccc(Nc2ncnc3c2ncn3Cc2ccccc2)cc1` showed an inhibition in [2] of 6.9%. In experiment [1], this compound showed an IC50 above 10000 nM.
Consider `CC(=O)Nc1ccc(Nc2nc(N3CCN(CCO)CC3)nc3[nH]cnc23)cc1`, for which the IC50 in experiment [1] was 1590 nM.
Still for that read-out and setting: in the case of `O=[N+]([O-])c1ccc(Nc2nc(N3CCN(CCO)CC3)nc3nc[nH]c23)cc1` it was 780 nM; in that of `COc1ccc(Nc2nc(N3CCN(CCO)CC3)nc3nc[nH]c23)cc1`, 1330 nM; in that of `COc1cccc(Nc2nc(N3CCNCC3)nc3nc[nH]c23)c1`, 1210 nM.
For `Cc1cccc(Nc2nc(N3CCNCC3)nc3nc[nH]c23)c1`, half-maximal inhibition in experiment [1] (IC50) was put at 2420 nM.
The same measure, in the same setting: to `CC(=O)Nc1ccc(Nc2nc(N3CCOCC3)nc3[nH]cnc23)cc1` belongs 650 nM; to `OCCN1CCN(c2nc(Nc3ccc(Cl)cc3)c3[nH]cnc3n2)CC1`, 690 nM.
`c1ccc(Cn2cnc3c(Nc4ccccc4)nc(N4CCOCC4)nc32)cc1`: the inhibition in experiment [2] came to 20.2%. For the same compound, the IC50 in [1] is above 10000 nM.
Turning to `NS(=O)(=O)c1ccc(Nc2nc(N3CCOCC3)nc3[nH]cnc23)cc1`, the concentration for half-maximal inhibition (IC50) in [3] amounted to 6000 nM; in experiment [1], 20 nM; in experiment [18], 1350 nM. The inhibition is 4.1% in [4]; 47.2% in [5]; “Dose-dependent effect” in [6]; “Dose-dependent effect” in [7]; 11.5% in [8]; 0% in experiment [9]. Further, the inhibition in experiment [10] was 48.7%; in experiment [11] it was 17.2%; in experiment [12], “Dose-dependent effect”; in experiment [13], 43.2%; in experiment [14], 73.4%; in experiment [15], “Dose-dependent effect”. Moreover, the figures for the inhibition in experiment [16], in [17] and in [19] were 43.1%, 48.7% and 83.1%, respectively. Moreover, the Activity in the experiment on MDA-MB-231 is above 95%.
As to `c1ccc(Cn2cnc3c(N4CCOCC4)ncnc32)cc1`, the inhibition in experiment [2] is 0%. Moreover, the IC50 in experiment [1] was above 10000 nM.
In experiment [1], `CC(=O)Nc1ccc(Nc2nc(N3CCNCC3)nc3nc[nH]c23)cc1` showed an IC50 of 1050 nM.
As for `OCCN1CCN(c2nc(Nc3ccccc3)c3nc[nH]c3n2)CC1`, the IC50 in experiment [1] was 3140 nM.
On the same count and under the same terms, in the case of `NC(=O)c1ccc(Nc2nc(N3CCOCC3)nc3nc[nH]c23)cc1` it was 2010 nM; in that of `NS(=O)(=O)c1cccc(Nc2nc(N3CCNCC3)nc3[nH]cnc23)c1`, 100 nM; in that of `O=[N+]([O-])c1cccc(Nc2nc(N3CCN(CCO)CC3)nc3[nH]cnc23)c1`, 340 nM.
In [2], `Cc1cccc(Nc2nc(N3CCNCC3)nc3[nH]cnc23)c1` showed an inhibition of 86.6%.
As for `c1ccc(Cn2cnc3c(N4CCOCC4)nc(N4CCOCC4)nc32)cc1`, in experiment [2], the inhibition was 16.4%. The half-maximal inhibitory concentration (IC50) in experiment [1] is above 10000 nM.
`NS(=O)(=O)c1ccc(Nc2nc(N3CCN(CCO)CC3)nc3nc[nH]c23)cc1` came in with an IC50 in experiment [1] of 260 nM.
In [2], `COc1ccc(Nc2nc(N3CCOCC3)nc3c2ncn3Cc2ccccc2)cc1` gave an inhibition of 16%. This compound showed an IC50 in experiment [1] above 10000 nM.
The corresponding values for `c1ccc(Cn2cnc3c(Nc4ccccc4)nc(N4CCNCC4)nc32)cc1` are 35.8% and above 10000 nM.
The compound `O=[N+]([O-])c1ccc(Nc2nc(N3CCNCC3)nc3[nH]cnc23)cc1` registered an IC50 in experiment [1] of 1400 nM.
Take `c1ccc(Nc2nc(N3CCOCC3)nc3[nH]cnc23)cc1`: the 50% inhibitory concentration (IC50) in experiment [1] came to 750 nM.
In experiment [1], `NS(=O)(=O)c1cccc(Nc2nc(N3CCN(CCO)CC3)nc3nc[nH]c23)c1` returned an IC50 of 340 nM.
The same measure, in the same setting: to `NS(=O)(=O)c1ccc(Nc2nc(N3CCNCC3)nc3[nH]cnc23)cc1` belongs 1820 nM.
For `COc1ccc(Nc2nc(N3CCOCC3)nc3[nH]cnc23)cc1`, in [1], the IC50 amounted to 130 nM.

What is called IC50 is the midpoint of a concentration-inhibition curve. Higher therefore signals lower potency. What is called inhibition is the percentage by which the read-out fell short of the control.
